Measurements gathered from unrelated publications.
Compare with care: the assays were run in different laboratories.
KIT A829P: Mast/stem cell growth factor receptor Kit (KIT, Homo sapiens, UniProt P10721, A829P)
KIT: Mast/stem cell growth factor receptor Kit (KIT, Homo sapiens, UniProt P10721)
KIT autoinhibited: Mast/stem cell growth factor receptor Kit, autoinhibited (KIT, Homo sapiens, UniProt P10721)
KIT L576P: Mast/stem cell growth factor receptor Kit (KIT, Homo sapiens, UniProt P10721, L576P)
KIT T670I/V559D: Mast/stem cell growth factor receptor Kit (KIT, Homo sapiens, UniProt P10721, T670I/V559D)
KIT V559D: Mast/stem cell growth factor receptor Kit (KIT, Homo sapiens, UniProt P10721, V559D)
KIT V559D/V654A: Mast/stem cell growth factor receptor Kit (KIT, Homo sapiens, UniProt P10721, V559D/V654A)
KIT D816H: Mast/stem cell growth factor receptor Kit (KIT, Homo sapiens, UniProt P10721, D816H)
KIT D816V: Mast/stem cell growth factor receptor Kit (KIT, Homo sapiens, UniProt P10721, D816V)

| SMILES | target | test | conditions | remaining binding |
| --- | --- | --- | --- | --- |
| Nc1ncc2c(n1)-c1c([nH]c3ccc(C#CC4CC4)cc13)CCCC2 | KIT A829P | binding, competition with immobilised ligand | 1 µM | 72% |
| C[C@@H]1CN(c2ccc3ncc(-c4ccc5[nH]nc(C6CC6)c5c4)n3n2)C[C@H](C)O1 | KIT | binding, competition with immobilised ligand | 0.5 µM | 50% |
| COc1ncc2cc3ccccc3nc2c1C#N | KIT autoinhibited | cell-free assay, competition with immobilised ligand | 5 µM | 98% |
| CN1CCN(c2ccc(Nc3nccc(-c4cccc([N+](=O)[O-])c4)n3)cc2C(F)(F)F)CC1 | KIT L576P | binding | 10 µM | 0.05% |
| C[C@H]1CCN(c2nccc(-c3cnn4ncccc34)n2)C1 | KIT T670I/V559D | binding | 1 µM | 98% |
| Cc1cc(NC(=O)c2cccc(S(F)(F)(F)(F)F)c2)cc(-n2ccn3nc(-c4cccnc4)cc23)c1 | KIT L576P | cell-free assay, competition with immobilised ligand | 1 µM | 100% |
| O=C(NCCCN1CCOCC1)c1ccc(Nc2ncc(Cl)c(-c3ccc(Cl)s3)n2)cc1 | KIT A829P | binding, competition with immobilised ligand | 1 µM | 16% |
| CC1CCCN1c1nccc(-c2cnn3ncccc23)n1 (centres unmarked) | KIT V559D | binding | 1 µM | 100% |
| O=C(N1CCS(=O)(=O)CC1)N1C[C@H](c2ccc(OC(F)(F)F)cc2)C[C@H](c2nc(C3CC3)no2)C1 | KIT V559D/V654A | cell-free assay, competition with immobilised ligand | 1 µM | 100% |
| CN1CCN(c2ccc(Nc3nccc(-c4ccccc4)n3)cc2C(F)(F)F)CC1 | KIT L576P | binding | 10 µM | 0.45% |
| Cc1cnn2ncc(-c3ccnc(N(C)C)n3)c2c1 | KIT V559D | binding | 1 µM | 100% |
| CNC(=O)[C@@H]1CC[C@@H](n2c(-c3ccc4cnccc4c3)nc3ccc(C(=O)NCc4cccc(C(N)=O)c4)cc32)C1 | KIT V559D/V654A | binding, competition with immobilised ligand | 1 µM | 96% |
| F[C@@H]1CCN(c2nccc(-c3cnn4ncccc34)n2)C1 | KIT autoinhibited | binding | 1 µM | 100% |
| Cn1cc(Cl)c2c(Oc3c(F)cc(Nc4cc(Cl)nc(N)n4)cc3F)ccnc21 | KIT A829P | cell-free assay, competition with immobilised ligand | 0.1 µM | 63% |
| O=C(c1ccc(Nc2ncc(Cl)c(-c3cc4ccccc4s3)n2)cc1)N1CCC(N2CCCC2)CC1 | KIT T670I/V559D | binding, competition with immobilised ligand | 1 µM | 17% |
| c1cncc(-c2cccc(Nc3nccc(NC4CCCCC4)n3)c2)c1 | KIT L576P | binding, competition with immobilised ligand | 10 µM | 0% |
| O=C(c1ccc(Nc2nccc(-c3cc4ccccc4s3)n2)cc1)N1CCC(N2CCCC2)CC1 | KIT D816H | binding, competition with immobilised ligand | 1 µM | 18% |
| O=C(NCC1CCOCC1)c1n[nH]cc1NC(=O)c1c(F)cccc1F | KIT | binding, competition with immobilised ligand | 1 µM | 100% |
| C[C@@H](c1cccc(C#N)c1)n1cc(Cl)cc(C(N)=O)c1=N | KIT D816H | cell-free assay, competition with immobilised ligand | 1 µM | 100% |

| SMILES | target | test | conditions | remaining binding |
| --- | --- | --- | --- | --- |
| Cc1nc(NC(=O)N2CCC[C@H]2C(N)=O)sc1-c1ccnc(C(C)(C)C(F)(F)F)c1 | KIT autoinhibited | binding, competition with immobilised ligand | 10 µM | 100% |
| COc1cnc(Nc2cccc(S(N)(=O)=O)c2)nc1N1CCN(c2ccccc2)C(=O)C1 | KIT D816H | binding, competition with immobilised ligand | 1 µM | 55% |
| C=CC(=O)N1CCC(C(=O)NCC(=O)N2CCN(c3nc(-c4cnc(N)nc4C(F)F)nc(N4CCOCC4)n3)CC2)CC1 | KIT D816H | binding, competition with immobilised ligand | 1 µM | 100% |
| O=C(NCCCN1CCOCC1)c1ccc(Nc2nccc(-c3cc4ccccc4s3)n2)cc1 | KIT T670I/V559D | binding, competition with immobilised ligand | 1 µM | 29% |
| CN(C)c1nccc(-c2cnc3ncccn23)n1 | KIT D816H | binding | 1 µM | 52% |
| CCC(=O)N[C@@H]1CC[C@H](C(=O)N(C)c2ccc(-c3nc4ccccc4o3)cc2)C1 | KIT autoinhibited | cell-free assay, competition with immobilised ligand | 1 µM | 93% |
| CCN1CCN(Cc2ccc(C(=O)Nc3ccc(C)c(Oc4ccc5c(c4)CC(=O)N5)c3)cc2C(F)(F)F)CC1 | KIT V559D | binding, competition with immobilised ligand | 1 µM | 0.4% |
| N[C@H]1CCN(c2nccc(-c3cnn4ncccc34)n2)C1 | KIT T670I/V559D | binding | 1 µM | 100% |
| COc1ccc2cc(OCC3(C(=O)O)CN(C(=O)c4ccc(F)cc4)C3)ccc2c1 | KIT T670I/V559D | cell-free assay, competition with immobilised ligand | 1 µM | 100% |
| COc1ccnn2ncc(-c3ccnc(N(C)C)n3)c12 | KIT | binding | 1 µM | 100% |
| Cc1cnc(Nc2ccc(C(=O)N3CCC(N4CCCC4)CC3)cc2)nc1-c1cc2ccccc2s1 | KIT L576P | binding, competition with immobilised ligand | 1 µM | 1% |
| C[C@@H](c1ccc(-n2cnc3c(N)ncnc32)cc1)N1CCc2nn(C)c(Cc3ccccc3)c2C1=O | KIT D816H | binding, competition with immobilised ligand | 0.1 µM | 64% |
| COc1cc(-c2cn(C3CCc4ccccc4N(CC(F)(F)F)C3=O)nn2)ccc1-n1ccc(C)n1 (centres unmarked) | KIT autoinhibited | cell-free assay, competition with immobilised ligand | 1 µM | 100% |
| COc1cnc(Nc2cccc(S(N)(=O)=O)c2)nc1N1CCN(c2ccccc2)CC1 | KIT V559D/V654A | binding, competition with immobilised ligand | 1 µM | 97% |
| O=C(Nc1c[nH]nc1C(=O)NC1CCNCC1)c1cc(F)cc(F)c1 | KIT D816V | binding, competition with immobilised ligand | 1 µM | 100% |
| N#Cc1ccccc1CSc1nnc2c(n1)[nH]c1ccccc12 | KIT | binding, competition with immobilised ligand | 10 µM | 100% |
| CN(c1nccc(-c2cnn3ncccc23)n1)C1CC1 | KIT D816V | binding | 1 µM | 85% |
| COc1ccc2c(c1)O[C@@H](c1ccc(OC)c(OC)c1)C[C@H]2NC(=O)C1(c2ccc3c(c2)OC(F)(F)O3)CC1 | KIT L576P | cell-free assay, competition with immobilised ligand | 1 µM | 92% |
| O=C(c1ccc(Nc2ncc(Cl)c(-c3ccc(Cl)s3)n2)cc1)N1CCC(N2CCCC2)CC1 | KIT L576P | binding, competition with immobilised ligand | 1 µM | 1.4% |
